Laboratory results: publication PMC10373183 (ACS Omega, 2023)
“Also recorded” adds a separate entry of the source.

Legend:
U937 cells = experiment: CellTiter-Glo Luminescent cell viability assay; assay type: cell-based, human; conditions: for inhibition at 25 µM / inhibition at 50 µM / inhibition at 100 µM / inhibition at 200 µM / GI50: Homo sapiens; for inhibition at 25 µM / inhibition at 50 µM / inhibition at 100 µM / inhibition at 200 µM: U-937, 72 h, read-out: percent inhibition at various concentrations of compounds (CellTiter-Glo, antiproliferative); for GI50: U-937, read-out: antiproliferative (U937) GI50; for antiproliferative activity (in words) / percent inhibition at various concentrations of compounds (CellTiter-Glo, antiproliferative): U937 cells; for antiproliferative activity (in words): CellTiter-Glo, four concentrations; for percent inhibition at various concentrations of compounds (CellTiter-Glo, antiproliferative): 72 h, Mitomycin C = 100%, DMSO = 0%
Outline: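 U937 cells incubated 72 h with test compound at four concentrations; CellTiter-Glo reagent added at equal volume, shaken 2 min to lyse, then held 10 min at room temperature before luminescence read. Viability = RLU test × 100/RLU control, converted to percent inhibition. GI50 fitted from percent inhibition. Mitomycin C positive control; DMSO diluent as negative control.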

[1] = LDH release cytotoxicity assay; assay type: cell-based; conditions: human, U937 cells
Outline: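 U937 cells plated and exposed to test compound at several concentrations for 4 h at 37 °C, with Triton X-100 as positive cytotoxicity control. Plates spun 1000 RPM for 5 min. Supernatants mixed with LDH detection reagent for 10 min in the dark at room temperature, then read at OD 490 nm. LC50 fitted from percent activity.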

GI50 (U937 cells) [µM]	Compound	inhibition at 25 µM (U937 cells) [%]	inhibition at 50 µM (U937 cells) [%]	inhibition at 100 µM (U937 cells) [%]	inhibition at 200 µM (U937 cells) [%]	antiproliferative activity (in words) (U937 cells)	inhibition at 4 h, 12.5 µM [1] [%]	inhibition at 4 h, 25 µM [1] [%]	inhibition at 4 h, 50 µM [1] [%]	inhibition at 4 h, 100 µM [1] [%]	percent inhibition at various concentrations of compounds (CellTiter-Glo, antiproliferative) (U937 cells; 25 μM compound)	percent inhibition at various concentrations of compounds (CellTiter-Glo, antiproliferative) (U937 cells; 50 μM compound)	percent inhibition at various concentrations of compounds (CellTiter-Glo, antiproliferative) (U937 cells; 100 μM compound)	percent inhibition at various concentrations of compounds (CellTiter-Glo, antiproliferative) (U937 cells; 200 μM compound)
1.7	Cc1n[nH]c(C)c1S(=O)(=O)NCCC1=CCCCC1 [MR-S1-1, N-(2-(Cyclohex-1-en-1-yl)ethyl)-3,5-dimethyl-1H-pyrazole-4-sulfonamide]	18.6	34.5	54.2	64.2	moderate anti-proliferative activity	-0.9	-2.2	-0.4	-1.8				
> 200	Cc1nn(C)c(C)c1S(=O)(=O)NCCC1=CCCCC1 [MR-S1-2, N-(2-(Cyclohex-1-en-1-yl)ethyl)-1,3,5-trimethyl-1H-pyrazole-4-sulfonamide]	24.8	29.3	42.2	58		-1.3	-3.6	-3.1	-5.3				
16	Cc1n[nH]c(C)c1S(=O)(=O)NCCc1ccccc1 [MR-S1-3, 3,5-Dimethyl-N-phenethyl-1H-pyrazole-4-sulfonamide]	12.7	24.5	31.8	74.8	moderate anti-proliferative activity	-0.9	-2.4	-1.3	-1.3				
> 200	Cc1nn(C)c(C)c1S(=O)(=O)NCCc1ccccc1 [MR-S1-4, 1,3,5-Trimethyl-N-phenethyl-1H-pyrazole-4-sulfonamide]	33	19.2	37.8	23.2	impotent; also recorded: less anti-proliferative activity	-2.9	-2.2	-0.9	-1.8				
16	Cc1n[nH]c(C)c1S(=O)(=O)NCCc1ccc(Cl)cc1 [MR-S1-5, N-(4-Chlorophenethyl)-3,5-dimethyl-1H-pyrazole-4-sulfonamide]	48.3	44.2	61.5	78.7	moderate anti-proliferative activity	-1.8	-2.2	-0.2	-2.7				
> 200	Cc1nn(C)c(C)c1S(=O)(=O)NCCc1ccc(Cl)cc1 [MR-S1-6, N-(4-Chlorophenethyl)-1,3,5-trimethyl-1H-pyrazole-4-sulfonamide]	40.5	17.9	28.4	44.2		3.3	-1.3	-2	-1.6				
> 200	Cc1n[nH]c(C)c1S(=O)(=O)NCCc1cccc(Cl)c1 [MR-S1-7, N-(3-Chlorophenethyl)-3,5-dimethyl-1H-pyrazole-4-sulfonamide]	14.5	13.4	24.2	51.6		-2	-2.4	0.9	-3.1				
> 200	Cc1nn(C)c(C)c1S(=O)(=O)NCCc1cccc(Cl)c1 [MR-S1-8, N-(3-Chlorophenethyl)-1,3,5-trimethyl-1H-pyrazole-4-sulfonamide]	25.1	28.4	34.6	47.4		2.9	-1.3	1.8	0.4				
> 200	COc1ccc(CCNS(=O)(=O)c2c(C)n[nH]c2C)cc1OC [MR-S1-9, N-(3,4-Dimethoxyphenethyl)-3,5-dimethyl-1H-pyrazole-4-sulfonamide]	-0.5	-26.2	-21.2	2	impotent; also recorded: less anti-proliferative activity	-2.7	2.7	2.4	-2.4				
3.3	CCCOc1ccc(CCNS(=O)(=O)c2c(C)n[nH]c2C)cc1OCCC [MR-S1-12, N-(3,4-Dipropoxyphenethyl)-3,5-dimethyl-1H-pyrazole-4-sulfonamide]	35.9	94.9	100	99.3	good antiproliferative activity; also recorded: potent	-2.2	0.7	-2.7	-0.9				
9.4	Cc1n[nH]c(C)c1S(=O)(=O)N[C@H](C)c1cccc2ccccc12 [MR-S1-14, (R)-3,5-Dimethyl-N-(1-(naphthalen-1-yl)ethyl)-1H-pyrazole-4-sulfonamide]	27.6	32.9	68.7	98.9	good antiproliferative activity; also recorded: most potent	-2.4	-4	-0.9	-3.1				
3	Cc1nn(C)c(C)c1S(=O)(=O)N[C@H](C)c1cccc2ccccc12 [MR-S1-15, (R)-1,3,5-Trimethyl-N-(1-(naphthalen-1-yl)ethyl)-1H-pyrazole-4-sulfonamide]	19.5	65.1	88.5	101	good antiproliferative activity; also recorded: most potent	0	-1.3	-1.8	-2.7				
> 200	Cc1n[nH]c(C)c1S(=O)(=O)NCCc1c[nH]c2ccccc12 [MR-S1-16, N-(2-(1H-Indol-3-yl)ethyl)-3,5-dimethyl-1H-pyrazole-4-sulfonamide]	14.5	24.1	22.5	55.9		3.8	-0.9	-1.6	-1.8				
> 200	Cc1nn(C)c(C)c1S(=O)(=O)NCCc1c[nH]c2ccccc12 [MR-S1-17, N-(2-(1H-Indol-3-yl)ethyl)-1,3,5-trimethyl-1H-pyrazole-4-sulfonamide]	18.6	12.9	32.2	12.9	impotent; also recorded: less anti-proliferative activity	-0.9	-2	-2	-1.6				
92.6	Cc1nn(C)c(C)c1S(=O)(=O)N1CCC(c2nc3ccccc3[nH]2)CC1 [MR-S1-18, 2-(1-((1,3,5-Trimethyl-1H-pyrazol-4-yl)sulfonyl)piperidin-4-yl)-1H-benzo[d]imidazole]	11.7	36.4	43.9	83.4	good antiproliferative activity	0.2	-1.8	0.2	-0.4				
> 200	CCOCCn1c(C2CCN(S(=O)(=O)c3c(C)n[nH]c3C)CC2)nc2ccccc21 [MR-S1-19, 2-(1-((3,5-Dimethyl-1H-pyrazol-4-yl)sulfonyl)piperidin-4-yl)-1-(2-ethoxyethyl)-1H-benzo[d]imidazole]	-5	2.2	-1.3	18	impotent; also recorded: less anti-proliferative activity	-4.9	-1.3	-1.8	-4				
	N-(3,4-Bis(methoxy-d3)phenethyl-d6)-3,5-dimethyl-1H-pyrazole-4-sulfonamide [MR-S1-10]					less anti-proliferative activity					–8.1%	–37.5%	–39.0%	–14.5%
